High-throughput results from PubChem.
The list is not random: actives were taken first. Their share in the collection is about 4.6%.
OX1R antag-1 = OX1R (human) antagonism. OX1R-expressing cells, FRET antagonist read-out. AID 485270. 1.8% of 330,000 active. O43613. inhibition, % at 6.6 µM; in the data active means inhibition mostly above about 38%, no sharp cut-off; inactive means mostly below about 40%;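 further: 0% = agonist challenge alone and 100% = reference antagonist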
TAAR1 agonist = human TAAR1 agonism; CHO RD-HGA16 TAAR1, Fluo-8 calcium fluorescence; vehicle wells 0%, saturating PEA agonist 100%; activation, % at 3 µM; 0.99% of 360,000 active;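 active means activation above the mean activation of all test compounds in the run plus 3 SD, cut at about 38% in these data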
Target sequence (Q96RJ0 whole entry, looked up): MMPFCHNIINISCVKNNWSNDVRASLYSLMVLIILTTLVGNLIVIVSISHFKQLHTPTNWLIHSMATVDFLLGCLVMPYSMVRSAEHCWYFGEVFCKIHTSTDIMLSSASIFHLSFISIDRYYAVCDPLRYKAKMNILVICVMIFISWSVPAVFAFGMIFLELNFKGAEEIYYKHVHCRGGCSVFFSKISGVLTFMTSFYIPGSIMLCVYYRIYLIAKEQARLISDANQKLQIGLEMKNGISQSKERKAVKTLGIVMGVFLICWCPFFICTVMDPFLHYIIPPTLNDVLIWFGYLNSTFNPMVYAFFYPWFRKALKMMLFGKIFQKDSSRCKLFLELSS
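test system = CHO RD-HGA16 cells carrying human TAAR1 plus Gα16 | schedule = 17-24 h seeding, 75 min 37 °C dye, 30 min RT | compound dosing = 3 µM single concentration | control set = DMSO and PEA EC100 | replicates = n 1 | signal = Fluo-8 fluorescence, 5 s baseline then 140 s kinetic read | measure = percent activation vs PEA EC100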
GPR7 antagonist = blocks human GPR7 receptor signaling; P48145; GPR7-expressing cells, fluorescence antagonist assay; inhibition, % at 4.4 µM; 1.1% of 290,000 active; in the data active means inhibition above about 16%, passing the limit was not always enough;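 further: cells stimulated with the agonist NPW; 0% = agonist with vehicle and 100% = vehicle without agonist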
CHO parental Ca = counter-screen: ATP calcium response change in parental CHO cells; parental CHO-K1, ATP-induced calcium, Fluo-8 fluorescence; inhibition, % at 5.6 µM; 0.63% of 330,000 active; AID 463079;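 active means inhibition above that plate's mean sample inhibition plus 3 SD, cut at about 26% in these data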;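 further: 0% = ATP-challenged DMSO wells and 100% = DMSO wells without ATP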
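Material: parental CHO cells / Compound: single nominal dose of 5.6 µM per compound / Signal: Fluo-8 fluorescence / Replicates: singlicate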
OX1R antag-2 = blocks the human orexin 1 receptor. 0.43% of 330,000 active. O43613. AID 434989. inhibition, % at 5 µM. CHO/OX1R cells, Fluo-8 calcium fluorescence, orexin A;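 active means inhibition above its plate's threshold, mean inhibition of all tested compounds on the plate plus 3 SD, cut at about 37% in these data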;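 further: 0% = orexin A challenge wells and 100% = SB-334867-A antagonist wells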
TAAR1 antag = human TAAR1 antagonism | AID 624466 | inhibition, % at 3 µM | CHO RD-HGA16 TAAR1, Fluo-8 calcium fluorescence, antagonist | 1.5% of 360,000 active | Q96RJ0;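 active means inhibition above a per-plate cutoff, the mean inhibition of test compounds on that plate plus 3 SD, cut at about 49% in these data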;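 further: 0% = DMSO plus EC80 beta-PEA response and 100% = DMSO alone without agonist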
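Assay system: CHO-derived RD-HGA16 cells stably expressing human TAAR1 plus Gα16. Timing: 140 s kinetic read after compound, 140 s after agonist. Technique: kinetic Fluo-8 calcium fluorescence measurement. Measure: % inhibition of agonist calcium response.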
nonsel antag count = nonselective antagonist in TAAR1 antagonist counter-screen; 77% of 2,400 active; inhibition, % at 3 µM; shares compounds with TAAR1 antag; counterscreen cell line, calcium fluorescence, antagonist mode; in the data active means inhibition above about 22%;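 further: CHO-Ga16 host cells stimulated with ATP at an EC80 level; 0% = agonist EC80 plus vehicle and 100% = vehicle without agonist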
TAAR1 ant conf = human TAAR1 antagonism, confirmed; shares compounds with TAAR1 antag; TAAR1-expressing cells, fluorescence antagonist read-out; inhibition, % at 3 µM; 40% of 2,400 active; AID 651785; in the data active means inhibition above about 49%;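 further: CHO-Ga16 host cells challenged with agonist PEA near its EC80; 0% = agonist at EC80 plus vehicle and 100% = vehicle with no agonist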
Ga16 ag counter = counter-screen for TAAR1 antagonists: nonselective Ga16 agonists. AID 651953. activation, % at 3 µM. Ga16-expressing cells, calcium fluorescence, agonist counterscreen. shares compounds with TAAR1 antag. 18% of 2,400 active; in the data active means activation above about 12%;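 further: 0% = vehicle wells and 100% = saturating stimulus response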
TAAR1 ag count = counter-screen for human TAAR1 antagonists: TAAR1 agonists. shares compounds with TAAR1 antag. hTAAR1 cell line, fluorescence activation, agonist mode. activation, % at 3 µM. 2% of 2,400 active; in the data active means activation above about 37%;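 further: CHO cells stably expressing TAAR1 with calcium dye readout; 0% = DMSO vehicle and 100% = full agonist response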
An asterisk follows results filed as active; . = not tested or not shown.

SMILES | OX1R antag-1 | TAAR1 agonist | GPR7 antagonist | CHO parental Ca | OX1R antag-2 | TAAR1 antag | nonsel antag count | TAAR1 ant conf | Ga16 ag counter | TAAR1 ag count
CC(C)(C)c1ccc(SC2=C[C@@]3(O)CC[C@@H](O)[C@@](Sc4ccc(C(C)(C)C)cc4)(C2=O)[C@H]3O)cc1 | . | 4.2 | . | . | . | 73.3* | 33.2* | 39.6 | 1.6 | -2.2
Cc1cccc2cc(C3CC(c4ccco4)=NN3S(=O)(=O)c3ccccc3)c(Cl)nc12 (centres undefined) | 12.4 | 2.3 | -16.7 | -22.9 | -34.4 | -16.9 | . | . | . | .
O=C(/C=C/[C@H]1O[C@@H](n2cnc3c(NC(=O)c4ccccc4)ncnc32)[C@H](O)[C@@H]1O)NCc1ccc2c(c1)OCO2 | . | 1.0 | . | . | . | -1.4 | . | . | . | .
COc1ccc(CN2c3ccccc3C(=O)CS2(=O)=O)cc1OC | . | 0.3 | . | . | . | -3.6 | . | . | . | .
C=CCN=C1NC(CCc2ccccc2)C(C(=O)OC)=C(C)N1Cc1ccccc1C(F)(F)F (centres undefined) | . | 9.8 | . | . | . | -9.1 | . | . | . | .
COc1ccccc1N1CCN(C(=O)c2sc3nc(C)nc(N4CCN(c5ccccn5)CC4)c3c2C)CC1 | 35.3 | 7.0 | -21.6 | -13.6 | -35.2 | 54.8* | 16.7 | 33.8 | 4.3 | 5.3
COc1ccc(/C=N/Nc2cc(C)nc3ccccc23)cc1 | 10.5 | 15.3 | 7.0 | -3.6 | -17.3 | -25.3 | . | . | . | .
COc1ccc(C2=NS(=O)(=O)N(C)C(C(=O)N3CCc4ccccc4C3)=C2)cc1OC | 16.3 | 23.9 | 2.2 | -1.3 | -3.1 | 67.8* | 39.8* | 50.3* | 11.3 | 50.9*
O=C(C[C@H]1C(=O)N(Cc2ccccc2)C[C@@H]1Cc1ccccc1)Nc1ccc(Br)cc1 | . | 4.2 | . | . | . | 6.8 | . | . | . | .
O=C(c1ccc(CS(=O)Cc2ccc(Cl)cc2)o1)N1CCN(c2ccc(F)cc2)CC1 (centres undefined) | 7.4 | 23.9 | 9.1 | -7.5 | -29.8 | 72.3* | 15.2 | 10.9 | 3.9 | 5.4
Cc1ccc(S(=O)(=O)N(C)CC(=O)N(C)CCOc2ccccc2)cc1 | . | 0.6 | . | . | . | -6.0 | . | . | . | .
COc1ccc(C(=O)Cn2nnc(-c3ccccc3NC(=O)c3ccco3)n2)cc1 | 14.0 | 15.9 | 1.8 | -32.3 | -28.1 | 54.8* | 20.4 | 48.2 | 8.8 | 10.8
COc1ccc(NC(C)=O)cc1NC(C)C(=O)Nc1ccc(S(=O)(=O)N2CCCCC2)cc1 (centres undefined) | 2.7 | 11.8 | . | -4.5 | -20.9 | 101.2* | 6.9 | -0.9 | 8.3 | 7.0
O=C(COc1ccc(-c2ccccc2)cc1)N/N=C/c1cc(O)ccc1Br | 19.3 | -1.3 | -10.9 | -19.9 | -33.6 | 53.2* | 22.4* | 27.9 | 0.9 | 0.0
O=C(CSc1nc(-c2ccccc2)cs1)NC(=O)NCc1ccco1 | 14.8 | 7.2 | -14.7 | -8.5 | -13.2 | 54.0* | 30.0* | 41.5 | 5.2 | 1.8
CCC(=O)N(CCc1ccccc1C)Cc1cc2ccc(C)cc2[nH]c1=O | 9.0 | 19.7 | 2.1 | -22.7 | -44.2 | 60.4* | 28.5* | 49.2* | 11.4 | 12.9
CC(=O)N1CCOc2ccc(S(=O)(=O)Nc3cccc(C)c3)cc21 | 9.5 | 4.1 | 0.5 | -12.3 | -19.1 | -7.7 | . | . | . | .
CC1CCCN(c2cccc3c2S(=O)(=O)N(Cc2cccc(Cl)c2)[C@@H](C)[C@H](c2ccccc2)O3)C1 (some centres undefined) | . | 1.9 | . | . | . | -2.0 | . | . | . | .
Cc1ccc(S(=O)(=O)/N=C2/NC(=O)/C(=C/c3ccccc3)S2)cc1 | 48.3 | -0.6 | -9.5 | -19.8 | -25.9 | 16.1 | . | . | . | .
CCC(C)Nc1nc(-c2cccc(OC)c2O)nc2ccccc12 (centres undefined) | 13.3 | 18.1 | -21.7 | -9.7 | -13.9 | 57.2* | 21.0 | 35.8 | 11.1 | 25.1
COc1cccc(Nc2nc(-c3sc(NC(=O)c4ccco4)nc3C)cs2)c1 | 18.6 | 16.3 | -10.5 | -14.3 | -36.0 | 52.4* | 21.6* | 29.5 | 5.2 | 14.3
